ChEMBL document CHEMBL1148740, “Synthesis and SAR investigations for novel melanin-concentrating hormone 1 receptor (MCH1) antagonists Part 1. The discovery of arylacetamides as viable replacements for the dihydropyrimidinone moiety of an HTS hit” (J Med Chem, 2007)

Columns and labels:
[1] = Drug level in Sprague-Dawley rat plasma at 10 mg/kg, po after 1 hr; type: ADME, organism-based; parameters: dose 10 mg/kg, route oral
In short: (§1)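 Femoral-artery-cannulated male Sprague-Dawley rats (300-350 g), n = 3, were given 10 mg/kg orally in vehicle. Blood was drawn predose and at 1, 2 and 4 h; brains were collected at 4 h and stored at -80 °C. Plasma or brain homogenate was pooled from three rats per time point, protein-precipitated and analysed by LC/MS/MS. Quantitation limits were 2 ng/mL plasma and 2 ng/g brain.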

[2] = Drug level in Sprague-Dawley rat plasma at 10 mg/kg, po after 4 hrs; type: ADME, organism-based; parameters: dose 10 mg/kg, route oral; in short: as §1
[3] = Drug level in Sprague-Dawley rat plasma at 10 mg/kg, po after 2 hrs; type: ADME, organism-based; parameters: dose 10 mg/kg, route oral; in short: as §1
[4] = Drug level in Sprague-Dawley rat brain at 10 mg/kg, po after 4 hrs; type: ADME, organism-based; parameters: dose 10 mg/kg, route oral; conditions: read-out: Drug uptake; in short: as §1
[5] = biological target: T1, Melanin-concentrating hormone receptor 1 (Rattus norvegicus, UniProt P97639); experiment: Antagonist activity at rat MCHR1 expressed in HEK293 cells assessed as effect on calcium mobilization; type: functional, cell-based
T1 sequence (P97639 whole entry): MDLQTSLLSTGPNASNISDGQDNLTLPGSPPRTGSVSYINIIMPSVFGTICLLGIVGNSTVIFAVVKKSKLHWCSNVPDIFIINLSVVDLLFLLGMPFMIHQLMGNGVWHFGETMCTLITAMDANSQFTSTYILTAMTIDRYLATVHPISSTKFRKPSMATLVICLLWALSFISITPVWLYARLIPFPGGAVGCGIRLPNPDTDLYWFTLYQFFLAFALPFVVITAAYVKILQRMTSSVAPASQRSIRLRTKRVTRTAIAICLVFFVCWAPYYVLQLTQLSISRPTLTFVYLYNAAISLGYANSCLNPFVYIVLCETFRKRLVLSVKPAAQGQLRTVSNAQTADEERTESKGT
In short: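 HEK293 cells stably expressing rat MCH1 were seeded for 16 h, loaded with 1.5 µM Fluo4 in HBSS for 60 min, washed, and preincubated 20 min with a range of test concentrations. They were then challenged with 30 nM MCH peptide. Calcium-driven fluorescence was read on a FLIPR, and IC50 came from nonlinear curve fitting.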

[6] = biological target: T1, Melanin-concentrating hormone receptor 1; experiment: Displacement of [3H]SNAP 7941 from rat MCHR1 expressed in HEK293 cells; type: cell-based
In short: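 Membranes from PEAK-RAPID HEK293 cells transiently transfected with rat MCH1 were incubated with varying concentrations of [3H]SNAP-7941. Buffer was 50 mM Tris, 10 mM MgCl2, 0.16 mM PMSF, 1 mM 1,10-phenanthroline, 0.2% BSA, pH 7.4; incubation 25 °C, 90 min. Ki is the mean ± SEM of n = 3.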

[7] = Plasma clearance in Sprague-Dawley rat at 2 mg/kg, po and 1 mg/kg, iv; type: ADME, organism-based
In short: (§2)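 Male Sprague-Dawley rats (200-250 g), n = 2, received 1 mg/kg iv, then 2 mg/kg orally in the same rat 24 h later. Plasma was taken from sampled blood by centrifugation and analysed by turbulent-flow LC/MS/MS. For blood/plasma distribution, blood was spiked at 109 ng/mL. Parameters came from plasma concentration-time profiles.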

[8] = Half life in Sprague-Dawley rat at 2 mg/kg, po and 1 mg/kg, iv; type: ADME, organism-based; conditions: in vivo; in short: as §2
[9] = Tmax in Sprague-Dawley rat at 2 mg/kg, po and 1 mg/kg, iv; type: ADME, organism-based; conditions: in vivo; in short: as §2
Rattus norvegicus [10] = organism: Rattus norvegicus; experiment: Anxiolytic activity in rat assessed as increase in social interaction time relative to control; type: functional
In short: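 Rats were acclimated 5 days, housed singly 5 days and handled 5 min daily. Weight-matched (±5%) unfamiliar pairs got identical treatment 1 h before testing, five pairs per group. Chlordiazepoxide 5 mg/kg was the reference. Pairs were placed 15 min in a floor-gridded arena, sessions were videotaped, and social interaction time was scored.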

[11] = Volume of distribution in Sprague-Dawley rat at 2 mg/kg, po and 1 mg/kg, iv; type: ADME, organism-based; conditions: in vivo, read-out: Vss; in short: as §2
Rattus norvegicus [12] = experiment: Anxiolytic activity in rat assessed as increase in social interaction time at 0.3 mg/kg, po relative to control
[13] = Blood clearance in Sprague-Dawley rat at 2 mg/kg, po and 1 mg/kg, iv; type: ADME, organism-based; conditions: whole blood; in short: as §2
[14] = Cmax in Sprague-Dawley rat at 2 mg/kg, po and 1 mg/kg, iv; type: ADME, organism-based; conditions: in vivo; in short: as §2
[15] = Bioavailability in Sprague-Dawley rat at 2 mg/kg, po and 1 mg/kg, iv; type: ADME, organism-based; conditions: in vivo; in short: as §2
[16] = Volume of distribution in Sprague-Dawley rat at 1 mg/kg, po and 1 mg/kg, iv; type: ADME, organism-based; conditions: in vivo, read-out: Vss
In short: (§3)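 Sprague-Dawley rats were dosed 1 mg/kg orally (n = 2) and 1 mg/kg iv (n = 2). Plasma concentration-time profiles were measured by LC/MS/MS and used for pharmacokinetic analysis.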

[17] = Half life in Sprague-Dawley rat at 1 mg/kg, po and 1 mg/kg, iv; type: ADME, organism-based; conditions: in vivo; in short: as §3
[18] = Cmax in Sprague-Dawley rat at 1 mg/kg, po and 1 mg/kg, iv; type: ADME, organism-based; conditions: in vivo; in short: as §3
[19] = Plasma clearance in Sprague-Dawley rat at 1 mg/kg, po and 1 mg/kg, iv; type: ADME, organism-based; in short: as §3
[20] = Bioavailability in Sprague-Dawley rat at 1 mg/kg, po and 1 mg/kg, iv; type: ADME, organism-based; conditions: in vivo; in short: as §3
[21] = Tmax in Sprague-Dawley rat at 1 mg/kg, po and 1 mg/kg, iv; type: ADME, organism-based; conditions: in vivo; in short: as §3

SMILES	IC50 [5]	Ki [6]	also measured
Cc1ccc(NC(=O)C(C)C)cc1C1CCN(CCCNC(=O)C(c2ccccc2)c2ccccc2)CC1	27 nM	3 nM	concentration at 1 h [1]: 69 ng/mL; concentration at 4 h [2]: 75 ng/mL; concentration at 2 h [3]: 59 ng/mL; concentration at 4 h [4]: 13 ng/g
CCC(C(=O)NCCCN1CCC(c2cccc(NC(=O)C(C)C)c2)CC1)(c1ccccc1)c1ccccc1	190 nM	–	–
CC(C)C(=O)Nc1cccc(C2CCN(CCCNC(=O)C(C)(c3ccccc3)c3ccccc3)CC2)c1	140 nM	7.5 nM	–
CC(C)C(=O)Nc1cccc(C2CCN(CCCCCCNC(=O)C(c3ccccc3)c3ccccc3)CC2)c1	600 nM	29 nM	–
CC(C)C(=O)Nc1cccc(C2CCN(CCCNC(=O)C(c3ccccc3)c3ccccc3)CC2)c1	25 nM	1.9 nM	concentration at 1 h [1]: 15 ng/mL; concentration at 4 h [2]: 15 ng/mL; concentration at 2 h [3]: 12 ng/mL
CC(C)C(=O)Nc1cccc(C2CCN(CCCCNC(=O)C(c3ccccc3)c3ccccc3)CC2)c1	620 nM	50 nM	–
CC(C)C(=O)Nc1cccc(C2CCN(CCCNC(=O)C(c3ccc(F)cc3)c3ccc(F)cc3)CC2)c1	13 nM	1.4 nM	–
CC(C)C(=O)Nc1cccc(C2CCN(CCCCCNC(=O)C(c3ccccc3)c3ccccc3)CC2)c1	–	47 nM	–
CC(C)C(=O)Nc1cc(C2CCN(CCCNC(=O)C(c3ccc(F)cc3)c3ccc(F)cc3)CC2)c(F)cc1F	34 nM	1.8 nM	clearance [7]: 40 mL/min/kg; half-life [8]: 2.1 h; Tmax [9]: 0.6 h; Activity (Rattus norvegicus [10]): 69.3 s; minimal effective dose (Rattus norvegicus [10]; Rattus norvegicus, read-out: MED): 0.3 mg/kg; Vd [11]: 3.6 L/kg; Time (Rattus norvegicus [12]): 69.3 s; clearance [13]: 60 mL/min/kg; Cmax [14]: 80 ng/mL; bioavailability [15]: 48%
CCCCCC(C(=O)NCCCN1CCC(c2cccc(NC(=O)C(C)C)c2)CC1)(c1ccccc1)c1ccccc1	–	8.5 nM	–
CC(C)C(=O)Nc1c(F)cc(F)c(C2CCN(CCCNC(=O)C(c3ccc(F)cc3)c3ccc(F)cc3)CC2)c1F	–	2.9 nM	–
Cc1ccc(NC(=O)C(C)C)cc1C1CCN(CCCNC(=O)[C@H](C)c2ccc(F)cc2)CC1	65 nM	28 nM	–
Cc1ccc(NC(=O)C(C)C)cc1C1CCN(CCCNC(=O)C2(c3ccc(F)cc3)CCCC2)CC1	44 nM	3.8 nM	–
Cc1ccc(C2CCN(CCCNC(=O)C(c3ccccc3)c3ccccc3)CC2)cc1NC(=O)C(C)C	> 1000 nM	500 nM	–
Cc1ccc(NC(=O)C(C)C)cc1C1CCN(CCCNC(=O)C(O)(c2ccccc2)c2ccccc2)CC1	27 nM	0.6 nM	–
CC(C)C(=O)Nc1cccc(C2CCN(CCNC(=O)C(c3ccccc3)c3ccccc3)CC2)c1	57 nM	1.9 nM	–
Cc1ccc(NC(=O)C(C)C)cc1C1CCN(CCCNC(=O)[C@@H](C)c2ccc(F)cc2)CC1	26 nM	10 nM	clearance [7]: 25 mL/min/kg; half-life [8]: 4.2 h; Tmax [9]: 2.2 h; Vd [11]: 3.4 L/kg; clearance [13]: 55 mL/min/kg; Cmax [14]: 305 ng/mL; bioavailability [15]: 81%
Cc1ccc(NC(=O)C(C)C)cc1C1CCN(CCCNC(=O)C2(c3ccc(F)cc3)CCCCC2)CC1	190 nM	1.9 nM	–
Cc1ccc(NC(=O)C(C)C)cc1C1CCN(CCCNC(=O)C(c2ccc(F)cc2)c2ccc(F)cc2)CC1	27 nM	0.62 nM	–
Cc1ccc(NC(=O)C(C)C)cc1C1CCN(CCCNC(=O)C(C)c2ccccc2)CC1 (single isomer, unassigned; form 1)	68 nM	34 nM	–
Cc1ccc(NC(=O)C(C)C)cc1C1CCN(CCCNC(=O)C(C)c2ccccc2)CC1 (single isomer, unassigned; form 2)	130 nM	37 nM	–
CNC1=Nc2ccc(Cl)cc2C(c2ccccc2)=[N+]([O-])C1 [CHLORDIAZEPOXIDE]	–	–	Time (Rattus norvegicus [12]): 85.1 s
COCC1=C(C(=O)OC)[C@H](c2ccc(F)c(F)c2)N(C(=O)NCCCN2CCC(c3cccc(NC(C)=O)c3)CC2)C(=O)N1 [SNAP-7941]	–	0.25 nM	Vd [16]: 24 L/kg; half-life [17]: 1.7 h; Cmax [18]: 2.02 ng/mL; clearance [19]: 153 mL/min/kg; bioavailability [20]: 6%; Tmax [21]: 4 h
